# Assays:
# [1] = Solubility in chloroform; format: physicochemical
# [2] = Solubility in ethyl acetate solution; format: physicochemical
# [3] = Solubility in ethanol; format: physicochemical
# [4] = system: Brassica napus; assay: Stimulation of hypocotyls elongation in rape after 3 days; format: functional; parameters: concentration or dose not given beside the values
# Method in brief: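 Rape seeds were cultured at 25 °C in the dark. Hypocotyl length was measured after 3 days and compared with seeds treated with distilled water; two replicates.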
# [5] = system: Cucumis sativus; assay: Stimulation of cytyledon expansion in cucumber after 3 days; format: functional; parameters: concentration or dose not given beside the values
# Method in brief: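 Soaked cucumber seeds were germinated on 0.7% agar for 3 days in the dark at 26 °C, and cotyledons of similar size were selected. Compound in DMF was dried onto 6-cm filter paper, then distilled water was added to give 10 mg/L. Ten cotyledons were cultured per dish under light (300 Lux, 26 °C). Percent increase was taken over the no-regulator control.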
# [6] = system: Triticum aestivum; assay: Stimulation of coleoptiles growth in common wheat after 18 to 20 hrs; format: functional; parameters: concentration or dose not given beside the values
# Method in brief: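 Wheat coleoptile tips (5 mm) were soaked in distilled water for 1 h to remove endogenous hormone, then cut into 10 segments. Compound in DMF was dried onto 6-cm filter paper and placed in 0.01 mol/L phosphoric acid–citric acid buffer (pH 5) with 2% sucrose, giving 10 mg/L. Ten segments were cultured at 25 °C in the dark for 18–20 h. Length was compared with untreated segments; two replicates.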
Structure (SMILES),Solubility [1] [g],Solubility [2] [g],Solubility [3] [g],Activity [4] [%],Activity [5] [%],Activity [6] [%]
CCCCCCCCCCCCCCCCCC(=O)NCCO [N-(2-HYDROXYETHYL)STEARAMIDE],0.16,0.03,0.34,35.3,6.2,2.1
CCCCCCCCCCCCCCCCCC(=O)NCCOC(=O)COc1ccc(Cl)cc1Cl,10.22,3.54,1.03,73.8,0.7,7.5
CCCCCCCCCCCCCCCC(=O)NCCOC(=O)COc1ccc(Cl)cc1Cl,–,–,–,67.3,3.5,17
CCCCCCCCCCCCCC(=O)NCCOC(=O)COc1ccc(Cl)cc1Cl,–,–,–,68.1,-0.1,8.9
CCCCCCCCCCCCCCCCCC(=O)NCCOC(=O)COc1cccc(OC)c1,7.76,2.67,1.99,-1.4,-0.1,5
CCCCCCCCCCCCCCCCCC(=O)NCCOC(=O)COc1ccccc1C,53.97,8.27,3.08,57,5.7,0.7
CCCCCCCCCCCCCCCCCC(=O)NCCOC(=O)COc1ccc(Cl)cc1,4.37,1.54,1.88,71.8,6.3,5
CCCCCCCCCCCC(=O)NCCOC(=O)COc1ccc(C)cc1,–,–,–,54.9,5.9,4.1
CCCCCCCCCCCC(=O)NCCOC(=O)COc1ccc(Cl)cc1Cl,15.1,11,10.42,69,4,17.9
CCCCCCCCCCCC(=O)NCCO,1.76,0.38,9.14,–,–,–
"O=C(O)COc1ccc(Cl)cc1Cl [2,4-DICHLOROPHENOXYACETIC ACID]",–,–,–,65.7,0.8,28.3
CCCCCCCCCCCCCCCCCC(=O)NCCOC(=O)COc1ccc(C)cc1,–,–,–,38.7,9.8,3.3
CCCCCCCCCCCC(=O)NCCOC(=O)COc1ccc(Cl)cc1,–,–,–,71.8,2.9,16

# Reference: ChEMBL document CHEMBL1139901, “Synthesis of new plant growth regulator: N-(fatty acid) O-aryloxyacetyl ethanolamine” (Bioorg Med Chem Lett, 2007)
